MrgX1 allo act: positive allosteric modulators of MrgX1, primary screen, HEK293 cells, Fluo-4 calcium flux; FDSS; stronger effect = higher value; B-score at 10 µM; 310,000 tested, 0.63% active;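 active = plate-corrected calcium response at least 3 library SD above typical, normal starting fluorescence, not activating the receptor alone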;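 also: compound read alongside a low EC10 to EC30 dose of BAM8-22 agonist; peak minus trough fluorescence over baseline measured at the second addition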
Target sequence (Q96LB2 whole entry, looked up): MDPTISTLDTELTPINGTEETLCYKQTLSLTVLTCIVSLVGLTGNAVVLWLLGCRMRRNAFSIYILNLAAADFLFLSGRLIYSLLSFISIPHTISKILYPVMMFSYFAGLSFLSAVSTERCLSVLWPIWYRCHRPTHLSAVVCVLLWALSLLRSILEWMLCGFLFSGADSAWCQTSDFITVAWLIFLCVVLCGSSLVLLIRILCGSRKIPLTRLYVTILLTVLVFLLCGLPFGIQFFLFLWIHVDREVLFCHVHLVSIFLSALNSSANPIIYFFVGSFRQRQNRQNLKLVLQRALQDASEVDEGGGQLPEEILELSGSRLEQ
MrgX1 antagonist: antagonists of human MrgX1 receptor, primary screen, HEK293 cells, Fluo-4 calcium flux | BAM8-22 antagonism; stronger effect = lower value | 310,000 tested, 1.3% active | B-score at 10 µM;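 active = calcium-response B-score plate-corrected more than 3 library SD below zero, starting fluorescence within 5 deviations, no agonist response on first addition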;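 also: peak minus trough fluorescence over baseline after final BAM8-22 challenge near maximal dose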
RGS4 inh: RGS4 inhibitors, primary screen, cell-based, HEK293 M3R inducible RGS4, calcium flux; Regulator of G-protein signaling 4 (Homo sapiens), P49798; Fluo-4 calcium flux; stronger effect = higher value; triggered by carbachol at its EC20; B-score at 10 µM; 310,000 tested, 0.45% active;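 active = B-score, a plate-corrected calcium signal, over three deviations above library mean, with baseline fluorescence within five deviations of library mean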;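 also: RGS4 expression induced by doxycycline in cells with stable M3 receptor; B-score is computed from the integrated fluorescence ratio over baseline after carbachol; higher B-score means a larger calcium signal and so more RGS4 inhibition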
Target sequence (P49798 whole entry, looked up): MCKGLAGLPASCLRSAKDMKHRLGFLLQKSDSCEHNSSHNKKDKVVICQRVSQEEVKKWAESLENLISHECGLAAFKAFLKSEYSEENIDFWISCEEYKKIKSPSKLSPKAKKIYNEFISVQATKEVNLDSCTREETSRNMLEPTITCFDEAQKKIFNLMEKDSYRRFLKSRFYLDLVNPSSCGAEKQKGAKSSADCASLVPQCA
RGS4 act: RGS4 potentiators or activators, primary screen, cell-based, HEK293 M3R inducible RGS4, calcium flux | AID 463111, 2010 | 310,000 tested, 0.92% active | carbachol calcium flux Fluo4; stronger effect = lower value | B-score at 10 µM;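 active = B-score of the integrated calcium signal more than 4 SD below the library mean, with starting fluorescence not abnormally high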;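 also: negative B-score means reduced calcium response which marks RGS4 activation or potentiation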
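test system = M3R-expressing HEK293 line, RGS4 induced by doxycycline | probe or stimulus = carbachol at ECmax as muscarinic agonist stimulus | timing = dye loading 30 min 37 °C, buffer rest 30 min RT | signal = calcium dye Fluo4 fluorescence | evaluation = B score from integrated fluorescence ratio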
MrgX1 agonist: agonists of human MrgX1 receptor, primary screen, HEK293 cells, Fluo-4 calcium flux; B-score at 10 µM; 310,000 tested, 0.44% active; Fluo-4 calcium fluorescence, agonist mode; stronger effect = higher value; Mas-related G-protein coupled receptor member X1 (Homo sapiens), Q96LB2; AID 588627, 2011;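 active = calcium response B-score plate-corrected fluorescence ratio at least 3 library SD, with starting fluorescence B-score inside 5 SD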
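System: HEK293 cells stably expressing human MrgX1 receptor; Dosing: test compound in the initial addition of three; Schedule: overnight plating, then 30 min 37 °C plus 30 min room-temperature dye loading; Detection: kinetic calcium dye fluorescence, Fluo-4 NW; Controls: per-plate positive and negative controls for Z′ factor.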
Numbers without * were called inactive. Rows were chosen to be rich in hits. Some 3.5% of all compounds tested hit in one or more screens of this group.

CCOc1cc(C(=O)OCC(=O)N(C)c2ccccc2)cc(OCC)c1OCC was read as MrgX1 allo act inactive, MrgX1 antagonist inactive, RGS4 inh inactive, RGS4 act inactive and MrgX1 agonist inactive.
`CCOC(=O)C1CCCN(C(=O)/C(=C/c2ccco2)NC(=O)c2ccccc2)C1` (stereo not given) gave MrgX1 allo act inactive, MrgX1 antagonist inactive, RGS4 inh inactive, RGS4 act -7.03* and MrgX1 agonist inactive.
For O=C(Cn1cnc([N+](=O)[O-])n1)NC1CC1 the results were MrgX1 allo act inactive, MrgX1 antagonist inactive, RGS4 inh inactive, RGS4 act inactive and MrgX1 agonist inactive.
Screening Cc1c(NC(=O)C(C)OC(=O)c2c3c(nc4ccccc24)CCC3)c(=O)n(-c2ccccc2)n1C (stereo not given) returned MrgX1 allo act inactive, MrgX1 antagonist inactive, RGS4 inh inactive, RGS4 act inactive and MrgX1 agonist inactive.
`CC1CCN(CCCCOc2ccc([N+](=O)[O-])cc2)CC1` gave MrgX1 allo act inactive, MrgX1 antagonist inactive, RGS4 inh inactive, RGS4 act -7.31* and MrgX1 agonist inactive.
Screening COCCCNC(=O)CN1C(=O)COc2ccc(S(=O)(=O)N3CCCCCC3)cc21 returned MrgX1 allo act inactive, MrgX1 antagonist inactive, RGS4 inh inactive, RGS4 act inactive and MrgX1 agonist inactive.
CC(C)Cc1ccc(C(C)C(N)=NCCc2ccccc2)cc1 (stereo not given) was read as MrgX1 allo act inactive, MrgX1 antagonist inactive, RGS4 inh inactive, RGS4 act -7.12* and MrgX1 agonist inactive.
For COc1ccc(N/C=C2\C(=O)CCc3c2oc2cc(Cl)c(O)c(Cl)c32)cc1 the results were MrgX1 allo act inactive, MrgX1 antagonist -4.99*, RGS4 inh inactive, RGS4 act inactive and MrgX1 agonist inactive.
For O=C(COc1ccc(F)cc1Cl)Nc1ccc(S(=O)(=O)Nc2nccs2)cc1 the results were MrgX1 allo act inactive, MrgX1 antagonist inactive, RGS4 inh inactive, RGS4 act inactive and MrgX1 agonist inactive.
Screening Cn1cnc([N+](=O)[O-])c1Sc1ncccc1N returned MrgX1 allo act inactive, MrgX1 antagonist -7.15*, RGS4 inh inactive, RGS4 act inactive and MrgX1 agonist inactive.
For O=C(NNC(=S)NC(=O)c1ccc(Br)cc1)c1ccc([N+](=O)[O-])cc1 the results were MrgX1 allo act inactive, MrgX1 antagonist inactive, RGS4 inh inactive, RGS4 act inactive and MrgX1 agonist inactive.
`CCCCn1c(C(C)NC(=O)CC)nc2ccccc21` (stereo not given) gave MrgX1 allo act inactive, MrgX1 antagonist inactive, RGS4 inh inactive, RGS4 act inactive and MrgX1 agonist inactive.
`COc1ccc(C(=O)C/C(=C\C(=O)c2ccc(C)cc2)c2ccccc2)cc1` gave MrgX1 allo act inactive, MrgX1 antagonist -5.56*, RGS4 inh inactive, RGS4 act -7.12* and MrgX1 agonist inactive.
Screening Cc1c(N=C2N=C(NC(=O)c3cccs3)c3ccccc32)c(=O)n(-c2ccccc2)n1C returned MrgX1 allo act inactive, MrgX1 antagonist inactive, RGS4 inh inactive, RGS4 act inactive and MrgX1 agonist 33*.
`O=C(Nc1ccc(OC(F)(F)F)cc1)Nc1cccnc1` gave MrgX1 allo act inactive, MrgX1 antagonist inactive, RGS4 inh inactive, RGS4 act inactive and MrgX1 agonist inactive.
For O=C(/C=C/c1cccs1)N1CCC2(CC1)Oc1ccc(F)cc1C(=O)C21CC(c2ccc(Cl)cc2)=NO1 (stereo not given) the results were MrgX1 allo act inactive, MrgX1 antagonist -4.53*, RGS4 inh inactive, RGS4 act inactive and MrgX1 agonist inactive.
`CCCOc1ccc(C(=O)NNC(=S)NC(=O)c2cc(-c3ccccc3)nc3ccccc23)cc1` gave MrgX1 allo act inactive, MrgX1 antagonist -4.71*, RGS4 inh inactive, RGS4 act -9.33* and MrgX1 agonist inactive.
`CCc1ccc(Nc2n[n+](-c3ccccc3)c(/C=C/c3ccccc3)s2)cc1` gave MrgX1 allo act 7.42*, MrgX1 antagonist inactive, RGS4 inh inactive, RGS4 act inactive and MrgX1 agonist inactive.
CN=c1scc(-c2ccccc2F)n1/N=C/c1ccc[nH]1 was read as MrgX1 allo act 6.98*, MrgX1 antagonist inactive, RGS4 inh inactive, RGS4 act inactive and MrgX1 agonist inactive.
Screening O=C(NC1CCN(C(=O)C2CCCCC2)CC1)c1ccccc1 returned MrgX1 allo act inactive, MrgX1 antagonist inactive, RGS4 inh inactive, RGS4 act inactive and MrgX1 agonist inactive.
`CCN(CC)CCOc1ncnc2c1oc1ccccc12` gave MrgX1 allo act inactive, MrgX1 antagonist inactive, RGS4 inh inactive, RGS4 act inactive and MrgX1 agonist inactive.
COc1ccc(S(=O)(=O)c2c(N)n(Cc3ccco3)c3nc4ccccc4nc23)cc1 was read as MrgX1 allo act inactive, MrgX1 antagonist -5.51*, RGS4 inh inactive, RGS4 act inactive and MrgX1 agonist inactive.
For COc1cccc(C(=O)NNC(=O)Cc2ccc(Cl)cc2)c1 the results were MrgX1 allo act inactive, MrgX1 antagonist -6.99*, RGS4 inh inactive, RGS4 act inactive and MrgX1 agonist inactive.
`CCC(=O)N1CCN(c2ccc(NC(=O)COc3ccc(C)cc3C)cc2)CC1` gave MrgX1 allo act inactive, MrgX1 antagonist inactive, RGS4 inh inactive, RGS4 act inactive and MrgX1 agonist inactive.
For O=C(CCc1nnc(CCCCc2ccccc2)o1)NCCn1cccn1 the results were MrgX1 allo act inactive, MrgX1 antagonist inactive, RGS4 inh inactive, RGS4 act inactive and MrgX1 agonist inactive.
For Cc1cccc(N2CCN(C(=O)COc3cc(=O)n(C)c4ccccc34)CC2)c1C the results were MrgX1 allo act inactive, MrgX1 antagonist inactive, RGS4 inh inactive, RGS4 act inactive and MrgX1 agonist inactive.
O=C(Nc1cccc(S(=O)(=O)N2CCCC2)c1)c1ccc2c(=O)n3c(nc2c1)CCCCC3 was read as MrgX1 allo act inactive, MrgX1 antagonist inactive, RGS4 inh inactive, RGS4 act inactive and MrgX1 agonist inactive.
Screening CSc1ccc(/C=C2\C(=N)N3N=C(CC(=O)N4CCOCC4)SC3=NC2=O)cc1 returned MrgX1 allo act 11.1*, MrgX1 antagonist inactive, RGS4 inh inactive, RGS4 act inactive and MrgX1 agonist inactive.
`Cc1ccc(CCCNC(=O)C2CCC(=O)N(Cc3cccc(F)c3)C2)cc1` (stereo not given) gave MrgX1 allo act inactive, MrgX1 antagonist inactive, RGS4 inh inactive, RGS4 act inactive and MrgX1 agonist inactive.

From PubChem BioAssay
